From ChEMBL document CHEMBL1145555, “Combination of virtual screening and high throughput gene profiling for identification of novel liver X receptor modulators” (2008) come the findings set out here.

Experiment [1] concerns THP-1. Description: Induction of NR1H2 gene expression in human THP1 cells at 10 uM by array plate mRNA assay. The experiment is classed as functional. The essentials: (§1)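 Multiplex quantitative nuclease protection assay (ArrayPlate mRNA) of LXR-regulated genes, run at the same time as housekeeping genes. Compounds were tested at 10 µM alongside a negative control compound. CV% generally below 20%.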

Experiment [2] has as its system HepG2. Description: Induction of lipogenesis in human HepG2 cells after 24 hrs. The experiment is classed as functional, cell-based. In short, it runs like this:
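HepG2 cells pretreated with compound or vehicle for 24 h, then given 1 µCi [14C]glycerol for a further 48 h. Cellular triglycerides extracted, resolved by TLC and quantified by phosphorimaging. Reported as fold induction over vehicle. Mean of triplicates, single experiment.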

The subject of experiment [3] is THP-1. Description: Induction of SCD1 gene expression in human THP1 cells at 10 uM by array plate mRNA assay. The experiment is classed as functional. In short, it runs like this:
as §1

The subject of experiment [4] is THP-1. The experiment is described as follows: Induction of IL6 gene expression in human THP1 cells at 10 uM by array plate mRNA assay. The experiment is classed as functional. In short, it runs like this:
as §1

The test system of experiment [5] is THP-1. Description: Induction of SREBP1c gene expression in human THP1 cells at 10 uM by array plate mRNA assay. The class given is functional. In short, it runs like this: as §1
Experiment [6] deals with THP-1. The experiment is described as follows: Induction of B2M gene expression in human THP1 cells at 10 uM by array plate mRNA assay. The class given is functional. In short, it runs like this: as §1
Experiment [7] addresses T1, Oxysterols receptor LXR-alpha (Homo sapiens) (UniProt Q13133).
T1 sequence (whole entry): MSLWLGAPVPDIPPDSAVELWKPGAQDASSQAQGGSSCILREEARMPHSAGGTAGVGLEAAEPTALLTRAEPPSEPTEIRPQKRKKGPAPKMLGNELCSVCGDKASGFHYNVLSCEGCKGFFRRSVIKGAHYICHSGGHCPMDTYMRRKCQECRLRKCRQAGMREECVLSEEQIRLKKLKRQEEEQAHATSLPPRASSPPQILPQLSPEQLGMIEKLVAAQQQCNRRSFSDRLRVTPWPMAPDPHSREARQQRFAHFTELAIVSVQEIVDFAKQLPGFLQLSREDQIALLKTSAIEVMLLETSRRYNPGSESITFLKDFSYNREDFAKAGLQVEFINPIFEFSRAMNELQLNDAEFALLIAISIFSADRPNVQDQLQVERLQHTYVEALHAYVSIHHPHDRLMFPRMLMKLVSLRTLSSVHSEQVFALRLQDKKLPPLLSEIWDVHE
The experiment is described as follows: Agonist activity at human LXRalpha by SRC1 cofactor recruitment assay. The class given is functional. The essentials: (§2)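 HTRF coactivator recruitment: His-tagged human LBD (LXRα 2 nM or LXRβ 1 nM) incubated with compound, 20 nM biotin-SRC1 peptide, 5 nM streptavidin-allophycocyanin and Eu-anti-His antibody (1 nM for α, 0.5 nM for β). Incubated 1 h at room temperature with shaking. EC50 taken from the 665/615 nm time-resolved fluorescence ratio.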

In experiment [8] the test system is THP-1. The experiment is described as follows: Induction of ABCG1 gene expression in human THP1 cells at 10 uM by array plate mRNA assay. The class given is functional. The essentials: as §1
The subject of experiment [9] is THP-1. Description: Induction of ACTB gene expression in human THP1 cells at 10 uM by array plate mRNA assay. The class given is functional. In short, it runs like this:
as §1

Experiment [10] has as its system THP-1. Description: Induction of TBP gene expression in human THP1 cells at 10 uM using by array plate mRNA assay. The experiment is classed as functional. In short, it runs like this: as §1
Experiment [11] concerns the target T2, Oxysterols receptor LXR-beta (Homo sapiens) (UniProt P55055).
T2 sequence (whole entry): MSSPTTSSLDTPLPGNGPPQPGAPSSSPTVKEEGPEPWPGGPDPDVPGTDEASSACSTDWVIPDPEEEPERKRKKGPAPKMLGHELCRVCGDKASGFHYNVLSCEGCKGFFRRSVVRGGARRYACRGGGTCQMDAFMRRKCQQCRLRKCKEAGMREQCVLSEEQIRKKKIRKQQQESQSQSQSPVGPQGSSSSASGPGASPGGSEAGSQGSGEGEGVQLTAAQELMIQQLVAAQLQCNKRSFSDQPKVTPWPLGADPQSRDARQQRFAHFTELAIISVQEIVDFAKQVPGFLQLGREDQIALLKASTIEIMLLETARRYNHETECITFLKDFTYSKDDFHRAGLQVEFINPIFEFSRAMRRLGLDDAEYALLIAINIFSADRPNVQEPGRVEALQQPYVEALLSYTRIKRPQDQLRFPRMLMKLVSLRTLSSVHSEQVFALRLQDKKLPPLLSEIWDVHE
Description: Agonist activity at human LXRbeta by SRC1 cofactor recruitment assay. The class given is functional. The essentials:
as §2

Experiment [12] concerns THP-1. The experiment is described as follows: Induction of HDS11B1 gene expression in human THP1 cells at 10 uM using Array plate mRNA assay. The class given is functional. The essentials: as §1
The test system of experiment [13] is THP-1. Description: Induction of ABCA1 gene expression in human THP1 cells at 10 uM by array plate mRNA assay. The experiment is classed as functional. The essentials: as §1
Experiment [14] concerns THP-1. The experiment is described as follows: Induction of Cox2 gene expression in human THP1 cells at 10 uM by array plate mRNA assay. The experiment is classed as functional. In short, it runs like this: as §1
Experiment [15] relates to THP-1. The experiment is described as follows: Induction of cholesterol efflux in human THP1 cells. The class given is functional, cell-based. In short, it runs like this:
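THP-1 cells differentiated to macrophages with 200 nM PMA for 30 h. Labelled 18 h with 0.6 µCi [1,2-3H]cholesterol plus 16 µg/mL acLDL and PMA. Treated with compound 6 h in serum-free medium with 2 mg/mL BSA, then 18 h more with 5 µg/mL apoA-I plus compound. Supernatant radioactivity expressed as fold over vehicle. Mean of triplicates, single experiment.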

Experiment [16] relates to THP-1. The experiment is described as follows: Induction of FASN gene expression in human THP1 cells at 10 uM by array plate mRNA assay. The class given is functional. The essentials:
as §1

Experiment [17] concerns THP-1. The experiment is described as follows: Induction of APOE gene expression in human THP1 cells at 10 uM by array plate mRNA assay. The experiment is classed as functional. The essentials: as §1
Experiment [18] has as its system THP-1. The experiment is described as follows: Induction of LXRalpha gene expression in human THP1 cells at 10 uM by array plate mRNA assay. The class given is functional. In short, it runs like this:
as §1

Calls of active or inactive are those of the source. The rule behind the calls is not given here.

Turning to `C[C@@H]1C2Cc3ccc(O)cc3[C@]1(C)CCCN2CCc1ccccc1`, the Activity is reported as 1.16 in experiment [1]; 4.76 in experiment [3]; 0.91 in experiment [4]; 4.05 in experiment [5]; 1.05 in [6]; 13.56 in experiment [8]. For the same compound, the Activity in experiment [9] worked out at 0.93; in experiment [10], 1.19; in experiment [12] it was 1.43; in [13], 4.53; in experiment [14] it was 1.2; in experiment [16], 1.75. For the same compound, the Activity in [17] is recorded as 3.34; in experiment [18] it was 3.93. The result in [2], in experiment [7], in experiment [11] and in experiment [15] was Active.
For `O=S(=O)(c1ccccc1)N(CC(F)(F)F)c1ccc(C(O)(C(F)(F)F)C(F)(F)F)cc1` [T091317], the Activity in [1] is on record as 1.17; in experiment [3] it was 8.16; in experiment [4] it was 1.78; in experiment [5] it was 4.09; in experiment [6], 1.17; in experiment [8], 15.05. The Activity in experiment [9] turned out to be 0.93; in experiment [10], 1.05; in experiment [12] it was 1.26; in experiment [13], 5.9; in [14], 0.93; in experiment [16], 2.59. The Activity in experiment [17] is reported as 4.2; in [18] it was 4.56.
As for `C[C@H](CC[C@@H]1OC1(C)C)[C@H]1CC[C@H]2[C@@H]3CC=C4C[C@@H](O)CC[C@]4(C)[C@H]3CC[C@]12C` [24(S),25-EPOXYCHOLESTEROL], the Activity in experiment [1] is reported as 1.09; in experiment [3], 1.17; in [4] it was 0.82; in experiment [5], 2.05; in experiment [6], 1.25; in [8], 9.91. Besides, the Activity is on record as 0.9 in [9]; 0.99 in [10]; 0.79 in experiment [12]; 5.59 in experiment [13]; 1.35 in experiment [14]; 0.89 in [16]. In addition, the Activity in experiment [17] was found to be 2.61; in experiment [18], 3.41.
Consider `O=C(O)Cc1cccc(OCCCN(Cc2cccc(C(F)(F)F)c2Cl)CC(c2ccccc2)c2ccccc2)c1`, for which the Activity in experiment [1] was 1.22; in [3] it was 12.82; in [4], 1.02; in [5], 5.28; in experiment [6], 1.18; in [8], 24.92. The Activity in experiment [9] worked out at 0.89; in experiment [10] it was 1.25; in experiment [12] it was 0.8; in experiment [13], 10.04; in [14], 1.2; in experiment [16] it was 3.77. Also, the Activity is reported as 4.13 in [17] and 4.7 in experiment [18].
